Data reported in article PMC3382723 (The Journal of General Physiology, 2012).
Several values for one entry are separate records, joined by “and”; a condition that tells them apart may be missing. Equal entries are not always repeated. Where two headings read alike, the source gives them in different places. Values belong to the compound of their own block, whether it stands above or below them.

How the values were obtained:
[1] = system: coexpressed Kv7.2 and Kv7.3; conditions: cited from earlier work
[2] = system: concatemeric Kv7.2/Kv7.3 dimer; conditions: ref Hadley et al., 2003; cited from earlier work
[3] = target: heteromeric Kv7.2/7.3 channels (Homo sapiens, UniProt O43525+O43526); assay: DiC8-PI; type: cell-based
Method in brief: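 CHO cells stably cotransfected with human Kv7.2 and Kv7.3. Patches at 22 ± 0.5°C were excised inside-out and held at 0 mV. Bath was 165 mM KCl, 5 mM HEPES, 10 mM EGTA, pH 7.2, with 0.1 µM ATPγS. The PI(4,5)P2 analog was given by piezo microperfusion, rising from 0.1 to 300 µM, 30 s–2 min per step. Popen was taken over the last 20 s, corrected for channel number, with control subtracted. 11–29 patches per concentration. Weighted two-component Hill fit, shared nH.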

[4] = system: concatenated Kv7.2-7.3 channels; assay: DiC8-PI; type: cell-based; conditions: n = 9-21
Method in brief: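 HM1-CHO cells were transiently transfected with concatenated Kv7.2-7.3 cDNA plus an EGFP plasmid using Lipofectamine 2000. Inside-out patches at 0 mV and 22°C, in 165 mM KCl/HEPES/EGTA bath, pH 7.2, with 0.1 µM ATPγS. Stepwise PI(4,5)P2 analog, 0.1–300 µM, by fast perfusion. Popen was taken over the last 20 s and corrected for channel number. n = 9–21 patches per concentration.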

homomeric Kv7.2 channels [5] = target: T1, homomeric Kv7.2 channels (Homo sapiens, UniProt O43526); assay: DiC8-PI; type: cell-based; conditions: single-component Hill fit
Method in brief: (§1)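 HM1-CHO cells (human M1 receptor) were transiently transfected with human Kv7.2 or Kv7.3 A315T, plus EGFP. Excised inside-out patches were held at 0 mV, 22°C, with 0.1 µM ATPγS in the pH 7.2 KCl bath. The PI(4,5)P2 analog was applied in incremental concentrations. Popen was corrected for channel number. Single-component Hill fit. n = 7–19 patches (Kv7.2) and 7–15 patches (Kv7.3T).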

[6] = target: T2, homomeric Kv7.3^T (A315T) channels (Homo sapiens, UniProt O43525, A315T); assay: DiC8-PI; type: cell-based; conditions: single-component Hill fit
T2 sequence (O43525 1-872 A315T): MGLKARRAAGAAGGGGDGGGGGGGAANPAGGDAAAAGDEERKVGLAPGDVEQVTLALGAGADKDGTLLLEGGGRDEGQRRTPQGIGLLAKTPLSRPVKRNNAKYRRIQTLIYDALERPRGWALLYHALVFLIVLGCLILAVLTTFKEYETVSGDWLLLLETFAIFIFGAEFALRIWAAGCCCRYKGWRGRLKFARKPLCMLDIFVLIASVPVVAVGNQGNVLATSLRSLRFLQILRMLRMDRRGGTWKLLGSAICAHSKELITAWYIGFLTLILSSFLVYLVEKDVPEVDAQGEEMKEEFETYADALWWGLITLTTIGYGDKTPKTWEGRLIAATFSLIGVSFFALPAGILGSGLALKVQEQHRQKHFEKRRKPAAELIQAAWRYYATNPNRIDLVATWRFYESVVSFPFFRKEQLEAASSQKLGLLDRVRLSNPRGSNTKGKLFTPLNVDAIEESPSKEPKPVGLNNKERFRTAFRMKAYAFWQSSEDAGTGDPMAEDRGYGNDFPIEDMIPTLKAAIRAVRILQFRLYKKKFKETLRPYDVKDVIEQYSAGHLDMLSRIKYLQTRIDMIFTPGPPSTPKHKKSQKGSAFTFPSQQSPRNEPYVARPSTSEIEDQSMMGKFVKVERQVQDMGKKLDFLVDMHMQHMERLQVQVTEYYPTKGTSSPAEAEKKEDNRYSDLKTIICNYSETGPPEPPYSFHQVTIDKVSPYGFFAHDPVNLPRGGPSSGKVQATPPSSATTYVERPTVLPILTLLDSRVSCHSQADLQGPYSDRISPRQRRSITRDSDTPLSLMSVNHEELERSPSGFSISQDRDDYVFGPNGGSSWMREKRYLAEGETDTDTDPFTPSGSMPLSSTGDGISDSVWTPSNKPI
Method in brief: as §1

[7] = target: heteromeric Kv7.2/Kv7.3(EEE) channels (Homo sapiens, UniProt O43525+O43526, K462E/K469E/R471E); assay: DiC8-PI; type: cell-based; conditions: single-component fit
Method in brief: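 CHO cells expressing WT Kv7.2 with Kv7.3 […]. Excised inside-out patches were held at 0 mV, 22°C, in 165 mM KCl, 5 mM HEPES, 10 mM EGTA, pH 7.2, with 0.1 µM ATPγS. The PI(4,5)P2 analog was applied in incremental concentrations by fast piezo microperfusion. Popen was taken over the last 20 s and corrected for channel number. n = 8–13 patches.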

Kv7.2/Kv7.3 channels = assay: Activation model fitted to the DiC8-PI; type: cell-based, human
Method in brief: (§2)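 A binding/gating scheme was fitted to mean inside-out patch Popen–concentration data for the water-soluble PI(4,5)P2 analog: Kv7.2/Kv7.3 from 20–49 patches, Kv7.2/Kv7.3(EEE) from 8–13 patches. The scheme has two pairs of independent high-affinity (K3, Kv7.3) and low-affinity (K2, Kv7.2) sites and three open states (E3, E2, E1). Occupancies follow mass action with microscopic reversibility. Popen is the sum of the open-state occupancies.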

[8] = system: Kv7.2/Kv7.3(EEE) mutant channels; assay: Activation model fitted to the DiC8-PI; type: cell-based
Method in brief: as §2

homomeric Kv7.2 channels [9] = target: T1, homomeric Kv7.2 channels; conditions: ref Li et al., 2005; cited from earlier work
homomeric Kv7.3 channels = conditions: ref Li et al., 2005; cited from earlier work
[10] = system: coexpressed Kv7.2 and Kv7.3 subunits; conditions: ref Li et al., 2005; cited from earlier work
[11] = system: homomeric Kv7(EEE) channels; conditions: expressed as homomers; ref Hernandez et al., 2008; cited from earlier work
[12] = patches with only a single active channel

heteromeric Kv7.2/7.3 channels, sequence (O43525 whole entry, the tested form may be a part): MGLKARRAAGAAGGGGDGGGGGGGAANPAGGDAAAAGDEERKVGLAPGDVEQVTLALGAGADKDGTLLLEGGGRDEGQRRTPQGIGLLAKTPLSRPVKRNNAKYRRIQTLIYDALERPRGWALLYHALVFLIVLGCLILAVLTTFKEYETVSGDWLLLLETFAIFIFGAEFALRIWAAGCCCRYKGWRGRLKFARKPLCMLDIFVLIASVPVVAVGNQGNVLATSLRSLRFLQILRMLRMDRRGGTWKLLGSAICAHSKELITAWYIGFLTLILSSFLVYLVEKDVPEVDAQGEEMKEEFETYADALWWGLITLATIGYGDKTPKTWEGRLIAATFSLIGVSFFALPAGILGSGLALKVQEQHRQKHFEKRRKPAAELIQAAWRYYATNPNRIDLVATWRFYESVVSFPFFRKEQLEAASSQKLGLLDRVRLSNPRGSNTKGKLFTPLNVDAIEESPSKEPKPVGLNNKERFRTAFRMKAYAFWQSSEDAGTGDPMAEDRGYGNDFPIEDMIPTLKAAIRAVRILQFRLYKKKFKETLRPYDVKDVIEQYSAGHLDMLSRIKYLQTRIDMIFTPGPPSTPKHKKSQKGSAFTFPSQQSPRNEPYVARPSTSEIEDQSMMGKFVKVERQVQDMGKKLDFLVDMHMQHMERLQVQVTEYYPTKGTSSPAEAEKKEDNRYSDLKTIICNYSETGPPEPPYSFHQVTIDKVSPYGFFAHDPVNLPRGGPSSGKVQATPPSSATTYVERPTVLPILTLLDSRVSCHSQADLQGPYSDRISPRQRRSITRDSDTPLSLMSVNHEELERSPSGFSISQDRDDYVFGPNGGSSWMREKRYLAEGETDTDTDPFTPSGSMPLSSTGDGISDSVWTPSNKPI
heteromeric Kv7.2/7.3 channels, sequence (O43526 whole entry, the tested form may be a part): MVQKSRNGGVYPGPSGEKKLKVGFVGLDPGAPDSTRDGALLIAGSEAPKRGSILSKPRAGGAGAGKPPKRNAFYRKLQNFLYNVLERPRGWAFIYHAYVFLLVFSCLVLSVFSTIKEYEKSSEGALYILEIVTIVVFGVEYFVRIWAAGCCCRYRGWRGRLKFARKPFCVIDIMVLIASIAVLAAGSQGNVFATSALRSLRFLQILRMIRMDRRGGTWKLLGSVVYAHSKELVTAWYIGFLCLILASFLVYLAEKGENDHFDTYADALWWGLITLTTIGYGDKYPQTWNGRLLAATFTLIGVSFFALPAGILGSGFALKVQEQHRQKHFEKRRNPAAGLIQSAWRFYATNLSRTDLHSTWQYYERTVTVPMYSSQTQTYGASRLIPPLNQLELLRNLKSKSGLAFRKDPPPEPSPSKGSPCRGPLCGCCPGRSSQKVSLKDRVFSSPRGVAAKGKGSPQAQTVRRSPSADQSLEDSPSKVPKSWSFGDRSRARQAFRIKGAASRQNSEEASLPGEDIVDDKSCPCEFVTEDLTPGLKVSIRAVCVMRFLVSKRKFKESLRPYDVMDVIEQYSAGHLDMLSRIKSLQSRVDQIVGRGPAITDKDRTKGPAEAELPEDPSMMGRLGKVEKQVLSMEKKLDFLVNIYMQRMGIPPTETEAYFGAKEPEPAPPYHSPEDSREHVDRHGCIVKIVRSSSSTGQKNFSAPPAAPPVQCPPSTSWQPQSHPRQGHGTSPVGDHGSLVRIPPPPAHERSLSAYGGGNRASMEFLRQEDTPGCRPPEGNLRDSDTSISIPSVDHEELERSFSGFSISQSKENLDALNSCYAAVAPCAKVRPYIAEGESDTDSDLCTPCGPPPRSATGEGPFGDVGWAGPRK
T1 sequence (O43526 whole entry): as the sequence (O43526 whole entry, the tested form may be a part) above
heteromeric Kv7.2/Kv7.3(EEE) channels, sequence (O43525 whole entry K462E/K469E/R471E, the tested form may be a part): as the sequence (O43525 whole entry, the tested form may be a part) above, with K462E, K469E, R471E counted along it
heteromeric Kv7.2/Kv7.3(EEE) channels, sequence (O43526 whole entry, the tested form may be a part): as the sequence (O43526 whole entry, the tested form may be a part) above

Compound: CC[N+](CC)(CC)CC [TEA, tetraethylammonium]
Hill slope of TEA inhibition ([1]; ref Shapiro et al. [2000]): 0.58 | Hill slope of TEA inhibition ([1]; single binding site equation, ref Hadley et al., 2003): 0.98 ± 0.02 | Hill slope of TEA inhibition [2]: 0.97 ± 0.12

Popen(max1) ([3]; component 1, single- and pauci-channel patches, 0 mV): 0.2 ± 0.0073 and ~0.2 | Popen(max2) ([3]; component 2, single- and pauci-channel patches, 0 mV): 0.6 ± 0.0012 | Hill coefficient ([3]; constrained the same for both components, single- and pauci-channel patches): 1.4 ± 0.06 and ~1.4 | Popen at full opening ([3]; higher ligand concentrations, 0 mV): ~0.8 | partial channel opening, % of the maximum Popen ([3]; low concentrations, binding to Kv7.3 subunit): ~25% | Hill coefficient nH [3, 12]: 1.6 ± 0.36 | Popen(max1) [3, 12]: 0.28 ± 0.045 | Popen(max2) [3, 12]: 0.61 ± 0.0074 | factor between apparent affinities of high- and low-affinity sites ([3]; two-component curves): about 60 | Hill coefficient nH (homomeric Kv7.2 channels [5]): 0.76 ± 0.08 | EC50 (homomeric Kv7.2 channels [5]; 0 mV): 76.2 µM and 76 µM | Hill coefficient nH [6]: 0.95 ± 0.2 | EC50 ([6]; 0 mV): 3.6 ± 1 µM | Hill coefficient nH [7]: 1.1 ± 0.1 | EC50 ([7]; maximum Popen undetermined): 265 ± 74 µM | Kd ([8]; read-out: K3, model 4 free fit): 0.94 µM
Compound: CCCCCCCC(=O)OC[C@H](COP(=O)(O)O[C@@H]1[C@H](O)[C@H](O)[C@@H](OP(=O)(O)O)[C@H](OP(=O)(O)O)[C@H]1O)OC(=O)CCCCCCC [DiC8-PI(4,5)P2, dioctanoylphosphatidyl-4,5-bisphosphate]
concentration-response curve compared with K2/3-CHO cells [4]: very similar biphasic | Po (max) (Kv7.2/Kv7.3 channels; model 4): 0.82 | E1, gating equilibrium constant (Kv7.2/Kv7.3 channels; model 4, all four sites occupied): 4.42 ± 0.61 | E2, gating equilibrium constant (Kv7.2/Kv7.3 channels; model 4, two high- and one low-affinity site occupied): 0.46 ± 0.39 | E3, gating equilibrium constant (Kv7.2/Kv7.3 channels; model 4, two high-affinity sites occupied): 0.26 ± 0.07 | concentration at which Po3 peaks (Kv7.2/Kv7.3 channels; model 4 prediction): around 7 µM | peak open probability Po3 (only Kv7.3 subunits bound) (Kv7.2/Kv7.3 channels; model 4 prediction, around 7 µM): 0.145 | E1 ([8]; model 4 free fit): 0.89 ± 0.43 | E2 ([8]; model 4 free fit): 0.00 | E3 ([8]; model 4 free fit): 0.04 ± 0.14 | Po (max) ([8]; model 4 free fit): 0.47 | maximum open probability Po3 (both Kv7.3 sites occupied) ([8]; model 4 prediction, at 10 µM): 0.027 | Hill slope (homomeric Kv7.2 channels [9]): 0.97 | EC50 (homomeric Kv7.3 channels): 2.6 µM | Hill slope (homomeric Kv7.3 channels): 1.33 | EC50 [10]: 40 µM | fold less sensitive than WT channels [11]: > 100 fold
